Compounds with a hit are over-represented: about 3.4% of the library has one in this group of screens.
SIRT5 block: inhibitors of human sirtuin-5 desuccinylase; Purified SirT5, succinyl-peptide AMC, trypsin-coupled fluorescence; inhibition, % at 15 µM; actives 1.1% (n = 330,000); in the data active = inhibition above about 15%
Target sequence (Q9NXA8 whole entry, looked up): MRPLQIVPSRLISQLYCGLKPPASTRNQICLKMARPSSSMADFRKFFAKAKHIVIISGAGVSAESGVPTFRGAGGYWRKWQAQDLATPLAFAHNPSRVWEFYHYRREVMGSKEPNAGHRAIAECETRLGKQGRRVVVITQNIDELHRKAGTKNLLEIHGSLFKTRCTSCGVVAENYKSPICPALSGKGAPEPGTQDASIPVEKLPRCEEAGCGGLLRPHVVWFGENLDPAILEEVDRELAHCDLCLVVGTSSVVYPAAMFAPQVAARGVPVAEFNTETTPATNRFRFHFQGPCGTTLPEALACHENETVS
E-selectin induc: induces E-selectin expression in human endothelial cells. actives 0.37% (n = 260,000). HUVEC E-selectin immunofluorescence imaging; normalized: neutral wells 0, TNF-alpha wells 100. P16581. activation, % at 7.58 µM;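 active = mean E-selectin-positive cell signal at least 10% of the positive control, reached in at least 60% of replicates, without over 20% cell loss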
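Material: HUVEC primary endothelial cells; Amount: 3,000 cells per well; Dosing: single concentration; Medium: EGM-2 growth medium on 0.1% gelatin-coated wells; Read-out basis: percent E-selectin-positive cells; Signal: immunofluorescence imaging; Control set: TNF-alpha, DMSO.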
MLL AF4-AF9 inh: inhibitors of human MLL-AF4/AF9 interaction; actives 0.47% (n = 350,000); inhibition, % at 10 µM; AlphaScreen, biotin-AF4 peptide binding to FLAG-AF9; AID 651704;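 active = every replicate reaching a set inhibition limit, whatever the replicate mean, cut at about 25% in these data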;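 also: 0% = plate neutral control median and 100% = total signal loss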
ERAP1 inh: inhibitors of human ERAP1 aminopeptidase. recombinant ERAP1, Leu-AMC fluorescence, 60 min. inhibition, % at 10.7 µM. actives 0.15% (n = 340,000);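 active = mean replicate inhibition of at least 30%, or all replicates individually reaching that 30% level; inactive = mean below 30% and not every replicate reaching it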;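 also: 0% = neutral control wells and 100% = L-leucinethiol positive control wells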
rRNA inh HTS: inhibitors of bacterial rRNA selective over humanized ribosomes; E. coli WT GFP vs humanized-ribosome RFP mutants, fluorescence, 24 h; active compounds read low; DMSO median 0, no signal -100; GFP signal change (wild-type ribosome), % (no concentration beside the values); actives 1.6% (n = 350,000); AID 720706;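 active = significant combined selectivity score with lowered wild-type GFP, culture density cut under 30%, mutant RFP and density less affected; inactive = any of these conditions unmet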
S100A4 MyoIIA: blocks human S100A4 binding to myosin IIA peptide; P26447; S100A4/TAMRA-MyoIIA peptide fluorescence polarization; inhibition, % at 10.7 µM; actives 0.14% (n = 360,000);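 active = mean inhibition of at least 70% across replicates, with every replicate also reaching that level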
Target sequence (P26447 whole entry, looked up): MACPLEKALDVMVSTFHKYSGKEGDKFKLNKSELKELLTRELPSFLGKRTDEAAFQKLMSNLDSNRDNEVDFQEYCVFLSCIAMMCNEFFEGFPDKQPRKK
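Assay system: human S100A4 monomer with TAMRA-labelled myosin IIA peptide / Buffer or medium: Calcium-containing HEPES buffer, pH 7.2 / Reagent: TAMRA-labelled myosin IIA heavy-chain peptide probe, 5 nM / Compound: one dose per compound / Timing: polarization read 5 min after assay mix addition, stable 5–60 min / Benchmarks: neutral control DMSO, positive control TFP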
The depositor's hits bear a star; ? = inconclusive; / = no result shown.

SMILES | SIRT5 block | E-selectin induc | MLL AF4-AF9 inh | ERAP1 inh | rRNA inh HTS | S100A4 MyoIIA
CCC(C)NC(=O)C(Sc1ccccc1)c1ccccc1 (centres undefined) | -2 | / | -2 | 2 | / | 3
COC(=O)c1cc(=O)n(-c2ccccc2)c(=Nc2ccccc2)s1 | 7 | 0 | 28* | 7 | -1 | -10
Cc1ccc(-n2c(SCC(=O)OC(C)C)nnc2-c2cnccn2)cc1 | / | -1 | / | / | / | /
COc1ccc(-c2cc(C(=O)N3CCCC3)no2)cc1OC | -1 | 0 | 0 | 0 | -4 | 2
CN(Cc1ccc(Cl)cc1)C(=O)c1ccc(S(=O)(=O)NCc2ccco2)cc1 | -4 | / | 0 | -6 | 5 | -6
C[C@@H]1CN([C@H](C)CO)C(=O)c2cccc(NC(=O)Nc3ccccc3)c2O[C@H]1CN(C)S(=O)(=O)c1ccc(Cl)cc1 | -1 | 0 | 0 | 0 | 0 | -2
C[C@H](CO)N1C[C@H](C)[C@@H](CN(C)Cc2ccc(-c3ccccc3)cc2)Oc2c(NC(=O)Nc3ccc(C(F)(F)F)cc3)cccc2C1=O | 2.6* | 2 | 2 | 0 | 0 | -2
COc1cccc(NC(=O)N[C@@H]2C=C[C@@H](CC(=O)N3CCOCC3)O[C@@H]2CO)c1 | 2 | 0 | -6 | -4 | 1 | ?
CCC(=O)N[C@H]1C=C[C@H](CC(=O)NCc2cc(F)cc(F)c2)O[C@H]1CO | 0 | 0 | -2 | -1 | 0 | -23
CC(C)C(NC(=O)CCNC(=O)c1ccc([N+](=O)[O-])cc1)c1nc2ccccc2[nH]1 (centres undefined) | -1 | 1 | -3 | 67* | -5 | 0
C[C@@H]1CN([C@@H](C)CO)S(=O)(=O)c2ccc(-c3cncnc3)cc2O[C@@H]1CN(C)Cc1ccccc1 | 3 | 0 | -4 | -1 | 1 | 6
COCc1nc2ccccc2n1Cc1ccccc1C | 38* | / | -1 | -2 | 0 | 2
O=C(C[C@@H]1CC[C@H](NC(=O)C2CCC2)[C@H](CO)O1)NC1CCCCC1 | 5 | 0 | -1 | -2 | 3 | 4
COCC#Cc1cnc2c(c1)C(=O)N([C@@H](C)CO)C[C@@H](C)[C@@H](CN(C)C(=O)Cc1cccnc1)O2 | -2 | 0 | -6 | 0 | 7 | -4
C[C@@H]1CN([C@H](C)CO)C(=O)c2cccc(NC(=O)Nc3ccc(C(F)(F)F)cc3)c2O[C@H]1CN(C)C(=O)Nc1ccc2c(c1)OCO2 | / | 0 | / | / | -4 | /
C[C@@H]1CN([C@H](C)CO)C(=O)c2cc(C#CC3CC3)cnc2O[C@H]1CN(C)C(=O)Nc1ccccc1 | 4 | 1 | -2 | 5 | 1 | 8
COc1ccc(C(=O)Nc2ccc3c(c2)C(=O)N(C)C[C@H](OC)[C@H](C)CN(C)[C@H](C)CO3)cc1 | -6 | 0 | -2 | 0 | 4 | 5
C[C@@H]1CN([C@H](C)CO)C(=O)c2cc(NC(=O)Nc3cccc4ccccc34)ccc2O[C@@H]1CN(C)Cc1ccc(C(=O)O)cc1 | / | 17 | 7 | / | 0 | /
Cc1ccc(S(=O)(=O)Nc2ccccc2CNc2ccccn2)cc1 | -3 | 0 | 4 | -2 | -28* | 0
Oc1cc(O)cc(C=Cc2ccc(O)c(O)c2)c1 | / | 0 | 10 | 31* | -29* | -2
CN1CCN(c2cc(-c3cc(O)c4ncccc4c3)ccn2)CC1 | / | 0 | 84* | -3 | -33 | -5
CC(C)CC#Cc1cnc2c(c1)C(=O)N([C@H](C)CO)C[C@H](C)[C@H](CN(C)Cc1cccc(C(=O)O)c1)O2 | -1 | 0 | -6 | 2 | -2 | -10
O=C(N[C@H]1CC[C@H](CCn2cc(C3CCCCC3)nn2)O[C@H]1CO)c1cccnc1 | 4 | 0 | 1 | -1 | 0 | 7
O=C(CCCCCN1C(=O)c2cccc3cccc(c23)C1=O)NCCCO | -9 | 0 | 0 | -1 | -8 | -4
O=S(=O)(c1ccc(F)cc1)N1C[C@@H]2[C@H](c3ccccc31)[C@H](CO)N2Cc1ccccc1Cl | 2 | 0 | 1 | 3 | -13 | 1
SMILES | SIRT5 block | E-selectin induc | MLL AF4-AF9 inh | ERAP1 inh | rRNA inh HTS | S100A4 MyoIIA
O=C(O)C1CCCCC1C(=O)Nc1ccc(OCc2ccccc2)cc1 (centres undefined) | / | / | -36 | 2 | -24* | 3
C[C@@H]1CN([C@@H](C)CO)S(=O)(=O)c2ccc(C#Cc3ccc(F)cc3)cc2O[C@@H]1CN(C)C(=O)NC1CCCCC1 | 16* | 0 | 1 | 2 | -6 | 15
CCOCCCNC(=O)Cn1nc(-c2ccccc2)ccc1=O | 0 | 2 | 51* | 2 | 3 | -9
Cc1c(C(=O)N2CCCC2)oc2ccc(Br)cc12 | 1 | / | -4 | 3 | -30* | -31
C=CCOc1cccc(C(=O)N2CCCC(Nc3ccc(F)cc3)C2)c1 (centres undefined) | -2 | 0 | 3 | -2 | -26* | -1
C[C@@H]1CCCCO[C@H](CN(C)S(C)(=O)=O)[C@@H](C)CN([C@H](C)CO)C(=O)c2cc(NC(=O)Nc3ccccc3)ccc2O1 | 2 | 0 | 2 | 0 | -1 | -3
O=C(CN1CCCCC1)Nc1ccc(S(=O)(=O)c2ccc(NC(=O)CN3CCCCC3)cc2)cc1 | / | 0 | 6 | -4 | 10 | -2
CCCN(C)C[C@@H]1OCCCC[C@H](C)Oc2ccc(NC(=O)CCC(F)(F)F)cc2C(=O)N([C@H](C)CO)C[C@@H]1C | 3 | 0 | -2 | -1 | 2 | 16
C=CCn1cccc(C(=O)Nc2ccc(C)cc2)c1=O | 1 | / | -2 | -3 | -6 | -3
O=C(O)c1cccc(-n2cccc2/C=C/[N+](=O)[O-])c1 | 15* | / | -3 | 5 | 10 | 0
Cc1cc(NC(=O)c2c(-c3ccccc3Cl)noc2C)no1 | -1 | / | -3 | 2 | 10 | 1
COc1ccc(C#Cc2ccc([C@H]3[C@H]4CN(C(=O)Nc5ccccc5)CCCCN4[C@H]3CO)cc2)cc1 | -1 | -1 | -8 | 4 | 0 | 119*
CNS(=O)(=O)c1cc(N(C)S(=O)(=O)c2ccc(C)cc2)c(C)cc1C | 6 | / | -1 | -3 | -45* | -3
C=Cn1cc[n+](CC(=O)c2cc(C(C)(C)C)c(O)c(C(C)(C)C)c2)c1 | 1 | / | -7 | 1 | -19* | 4
O=C1c2cccc(NCCCNCCO)c2C(=O)c2cccc(NCCCNCCO)c21 | / | 5 | 32* | 8 | -40 | -32
O=C(c1ccccc1F)N1C[C@@H]2[C@H](c3ccccc31)[C@@H](CO)N2C(=O)Nc1ccccc1 | 4 | 0 | -1 | 0 | 1 | 5
